Test results published in ChEMBL document CHEMBL1148692, “Synthesis, antiviral and antitumor activity of 2-substituted-5-amidino-benzimidazoles” (Bioorg Med Chem, 2007).
Activity calls are given as the source filed them. No cut-off for these calls is given here.

Columns and labels:
[1] = system: Human alphaherpesvirus 1; assay: Antiviral activity against Herpesvirus 1 in HeLa cells by MTT assay; format: functional, organism-based; conditions: in the assay text read “by optical evaluation of CPE” for “by MTT assay”; for EC50: Human alphaherpesvirus 1, HeLa
Method in brief: (§1)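 HeLa monolayers were seeded at 10⁵ cells/mL and grown in DMEM with 10% FBS. Compounds were serially diluted from 10⁻⁴ to 10⁻¹⁰ M and added to one-day-old confluent monolayers, which were then immediately infected at 10 CCID50 in DMEM with 2% serum. Cytopathic effect was scored by optical microscopy at 48 h and compared with untreated infected wells. EC50 is the mean of at least three independent evaluations.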

[2] = system: SW-620; assay: Growth inhibition of human SW620 cells by MTT assay; format: functional, cell-based
Method in brief: (§2)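 Cells were kept as monolayers in DMEM with 10% FBS, 2 mM glutamine and antibiotics at 37 °C under 5% CO₂, and seeded at 1–3 × 10⁴ cells/mL. They were exposed for 72 h to five 10-fold dilutions (10⁻⁸–10⁻⁴ M), with DMSO solvent controls. Growth was read by MTT at 570 nm and expressed as percentage growth relative to time-zero and untreated controls. IC50 was obtained by linear regression from quadruplicates in three experiments.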

[3] = system: Human echovirus 7; assay: Antiviral activity against Echovirus 7 in GMK cells by MTT assay; format: functional, cell-based, Echovirus E7; conditions: Enterovirus B
Method in brief: (§3)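 GMK monolayers were seeded at 10⁵ cells/mL and grown in DMEM with 10% FBS. Compound dilutions from 10⁻⁴ to 10⁻¹⁰ M were added to one-day-old confluent cells, immediately followed by virus at 10 CCID50 in DMEM with 2% serum. Cell lysis was followed microscopically at 24 h and quantified by MTT, as % CPE inhibition versus infected wells without compound. EC50 is the mean of at least two independent MTT experiments.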

[4] = system: Human adenovirus 5; assay: Antiviral activity against Adenovirus 5 in HeLa cells by MTT assay; format: functional, organism-based; conditions: in the assay text read “by optical evaluation of CPE” for “by MTT assay”; for EC50: Human mastadenovirus C; method in brief: as §1
[5] = system: NCI-H460; assay: Growth inhibition of human H460 cells by MTT assay; format: functional, cell-based; method in brief: as §2
[6] = system: MIA PaCa-2; assay: Growth inhibition of human MiaPaCa2 cells by MTT assay; format: functional, cell-based; method in brief: as §2
[7] = system: HeLa; assay: Growth inhibition of human HeLa cells by MTT assay; format: functional, cell-based; method in brief: as §2
[8] = Growth inhibition of human WI38 cells by MTT assay; format: cell-based; conditions: WI-38; method in brief: as §2
[9] = system: MCF7; assay: Growth inhibition of human MCF7 cells by MTT assay; format: functional, cell-based; method in brief: as §2
[10] = system: Coxsackievirus B5; assay: Antiviral activity against Coxsackievirus B5 in GMK cells by MTT assay; format: functional, organism-based; conditions: Enterovirus B; method in brief: as §3

| Structure (SMILES) | EC50 [1] [µM] | IC50 [2] [µM] | EC50 [3] [µM] | EC50 [4] [µM] | IC50 [5] [µM] | IC50 [6] [µM] | IC50 [7] [µM] | IC50 [8] [µM] | IC50 [9] [µM] | EC50 [10] [µM] | Activity [1] | Activity [4] |
| --- | --- | --- | --- | --- | --- | --- | --- | --- | --- | --- | --- | --- |
| c1ccc(-c2nc3cc(C4=NCCN4)ccc3[nH]2)nc1 | 56.7 | 19 | 0.63 | > 100 | 22.5 | 16 | 16 | 12 | 12 | 4.3 |  |  |
| CC(C)NC(=N)c1ccc2[nH]c(-c3ccccn3)nc2c1 | > 100 | > 100 | 0.33 | 15.2 | > 100 | 79 | > 100 | 20.4 | 50 | 2.7 |  |  |
| N=C(N)c1ccc2[nH]c(-c3ccccn3)nc2c1 | > 100 | > 100 | 3.2 | > 100 | > 100 | > 100 | 82 | 59.4 | ≥ 100 | 1.7 |  |  |
| Cn1cccc1-c1nc2cc(C3=NCCN3)ccc2[nH]1 | 28.5 | 15 | > 100 | > 100 | 38 | 11.5 | 20 | 15.6 | 5 | > 100 |  |  |
| CC(C)NC(=N)c1ccc2[nH]c(-c3cccn3C)nc2c1 |  | > 100 | 23.2 |  | > 100 | > 100 | > 100 | > 100 | 20 | > 100 | inactive | inactive |
| Cn1cccc1-c1nc2cc(C(=N)N)ccc2[nH]1 | 30 | 84 | 5 | 5.9 | > 100 | > 100 | 70 | > 100 | 12 | 3.5 |  |  |
| COc1cc([C@@H]2c3cc4c(cc3[C@@H](O[C@@H]3O[C@@H]5CO[C@@H](C)O[C@H]5[C@H](O)[C@H]3O)[C@H]3COC(=O)[C@H]23)OCO4)cc(OC)c1O [ETOPOSIDE] |  |  |  |  | 0.2 |  | 2.9 |  |  |  |  |  |
| c1ncc(-c2nc3cc(C4=NCCN4)ccc3[nH]2)[nH]1 | > 100 | > 100 | > 100 |  | > 100 | > 100 | > 100 | > 100 | ≥ 100 | > 100 |  | inactive |
| N=C(N)c1ccc2[nH]c(-c3cnc[nH]3)nc2c1 |  | > 100 | > 100 |  | > 100 | 34 | > 100 | > 100 | 7.2 | > 100 | inactive | inactive |
| CC(C)NC(=N)c1ccc2[nH]c(-c3cnc[nH]3)nc2c1 | > 100 | > 100 | > 100 |  | > 100 | > 100 | > 100 | > 100 | 26 | > 100 |  | inactive |
